Results as given in ChEMBL document CHEMBL3769383, “Cefsulodin Inspired Potent and Selective Inhibitors of mPTPB, a Virulent Phosphatase from Mycobacterium tuberculosis” (ACS Med Chem Lett, 2015).
pIC50, pKi: −log10 of the molar value. The source made the active and inactive calls. The rule behind the calls is not given here.

What was measured:
[1] = Reversible competitive inhibition of Mycobacterium tuberculosis PTPB expressed in Escherichia coli BL21/DE3 cells using pNPP as substrate after 5 mins
[2] = Inhibition of Mycobacterium tuberculosis PTPB expressed in Escherichia coli BL21/DE3 cells using pNPP as substrate after 5 mins by spectrophotometry
BL21-DE3 = assay: Inhibition of Mycobacterium tuberculosis PTPB expressed in Escherichia coli BL21/DE3 cells using pNPP as substrate at 200 uM after 5 mins by spectrophotometry
Summary of the method: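 Single-point screen: the test compound is present at 200 μM in the assay (a compound concentration, not a substrate level). The read-out is phosphatase-catalysed hydrolysis of para-nitrophenyl phosphate.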

SMILES: NC(=O)C(c1ccccc1)S(=O)(=O)O (centres undefined)
- pKi [1]: 4.13
- pIC50 [2]: 3.74

SMILES: CC(=O)OCC1=C(C(=O)O)N2C(=O)[C@@H](N)[C@H]2SC1
- inhibition (BL21-DE3): inactive

SMILES: NC(=O)c1ccncc1
- inhibition (BL21-DE3): inactive
